Some results are limits rather than exact numbers.

Here are results for 18 compounds from ChEMBL document CHEMBL1143559, “Design of potent and selective 2-aminobenzimidazole-based p38alpha MAP kinase inhibitors with excellent in vivo efficacy” (J Med Chem, 2005).

For data set [1], the system named is Mus musculus. Kind of data set: In vivo threshold minimum effective dose for inhibition of LPS-induced TNF-alpha production in mice after oral administration. Format: functional.
Data set [2] has as its system Rattus norvegicus. Kind of data set: In vivo threshold minimum effective dose for inhibition of rat paw-swelling after oral bid dosing for 14 days. Format: functional.
Data set [3] relates to Rattus norvegicus. Kind of data set: In vivo threshold minimum effective dose for inhibition of bone erosion and cartilage destruction in rat after oral bid dosing for 14 days. The class given is functional.
Data set [4] can be described thus: (§1) Area under concentration-curve (from 0-infinity) for a compound in plasma of rats after oral administration. Format: ADME. Details: time infinity, route oral. Particulars: rat.
The species named for data set [5] is Mus musculus. As to the kind of experiment: Inhibitory concentration against TNF-alpha production in mouse macrophages. The class given is functional.
For data set [6], the target named is Mitogen-activated protein kinase 14 (Homo sapiens, UniProt Q16539). Kind of data set: Inhibition of human recombinant Mitogen activated protein kinase p38 alpha activity using ATP[gamma-33P] and EGFR 21mer-peptide. An outline of the steps: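 Recombinant human p38α, filter binding format with ATP[γ-33P] and EGFR 21-mer peptide substrate; IC50 in nM, n determinations per compound.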
Sequence of Mitogen-activated protein kinase 14 (Q16539 whole entry): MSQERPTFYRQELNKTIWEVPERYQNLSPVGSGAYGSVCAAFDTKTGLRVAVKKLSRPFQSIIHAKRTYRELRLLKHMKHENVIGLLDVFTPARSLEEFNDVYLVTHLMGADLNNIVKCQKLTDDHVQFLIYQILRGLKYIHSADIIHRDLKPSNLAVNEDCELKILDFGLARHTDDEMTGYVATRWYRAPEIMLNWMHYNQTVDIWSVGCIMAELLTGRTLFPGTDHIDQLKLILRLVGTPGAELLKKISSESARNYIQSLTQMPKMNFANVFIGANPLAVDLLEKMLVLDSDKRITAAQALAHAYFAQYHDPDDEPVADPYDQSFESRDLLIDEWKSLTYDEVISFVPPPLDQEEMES

Data set [7] has as its system Rattus norvegicus. Kind of data set: Inhibition of TNF-alpha production in rat joint after oral administration at 3 mg/Kg. The class given is functional.
Another data set concerns the target Cytochrome P450 3A4 (Homo sapiens, UniProt P08684). As to the kind of experiment: In vitro inhibitory concentration against Cytochrome P450 3A4. Format: ADME.
A short description of data set [8]: Bioavailability of compound in rat plasma after oral administration. Format: ADME, organism-based.
The nature of data set [9]: as §1. Details: route oral, time infinity. Format: ADME. Particulars: rat.

Sequence of Cytochrome P450 3A4 (P08684 whole entry): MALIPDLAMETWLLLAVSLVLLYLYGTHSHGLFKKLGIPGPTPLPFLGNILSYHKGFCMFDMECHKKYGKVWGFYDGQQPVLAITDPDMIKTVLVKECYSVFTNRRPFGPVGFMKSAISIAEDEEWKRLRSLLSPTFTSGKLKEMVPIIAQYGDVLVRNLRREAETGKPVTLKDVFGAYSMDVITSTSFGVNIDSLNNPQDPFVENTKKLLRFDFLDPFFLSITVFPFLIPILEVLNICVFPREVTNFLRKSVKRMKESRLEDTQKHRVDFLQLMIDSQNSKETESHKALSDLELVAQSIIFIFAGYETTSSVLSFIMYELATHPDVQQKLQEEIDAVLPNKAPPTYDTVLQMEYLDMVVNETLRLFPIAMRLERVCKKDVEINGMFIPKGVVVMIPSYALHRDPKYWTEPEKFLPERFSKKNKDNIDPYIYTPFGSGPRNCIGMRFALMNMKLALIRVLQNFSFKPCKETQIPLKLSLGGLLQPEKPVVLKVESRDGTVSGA

With `CC(C)(C)c1nc(-c2ccc(F)cc2F)c(-c2ccc3nc(N)n(S(=O)(=O)C(C)(C)C)c3c2)[nH]1.CS(=O)(=O)O`, the TMED50 with Mus musculus [1] came out at 5.3 mg/kg; in the data set on Rattus norvegicus [2], 1.5 mg/kg; in the data set with Rattus norvegicus [3], 4.2 mg/kg. Moreover, the AUC 0-inf in [4] worked out at 28.3 µM·h. In addition, the 50% inhibitory concentration (IC50) came out at 1.6 nM in the data set filed under Mus musculus [5] and 4.8 nM in data set [6]. The inhibition in vivo at 3 mg/kg in the data set with Rattus norvegicus [7] came out at 82%.
In the data set with Mus musculus [1], `CCc1nc(-c2ccc(F)cc2)c(-c2ccc3nc(N)n(S(=O)(=O)C(C)C)c3c2)[nH]1.CS(=O)(=O)O` gave a TMED50 of 6.5 mg/kg. For the same compound, the IC50 in the data set listed under Mus musculus [5] was found to be 47.2 nM; in [6] it was 4.7 nM; on Cytochrome P450 3A4, 4400 nM.
For `CC(C)S(=O)(=O)n1c(N)nc2ccc(-c3nc(C4CCNCC4)[nH]c3-c3ccccc3)cc21`, the IC50 in the data set listed under Mus musculus [5] is 2880 nM; in [6] it was 2.7 nM.
Take `CC(C)S(=O)(=O)n1c(N)nc2ccc(-c3[nH]cnc3-c3ccccc3)cc21`: the TMED50 in the data set on Mus musculus [1] worked out at 19.8 mg/kg. In [4], this compound came in with an AUC 0-inf of 3.7 µM·h. For the same compound, the results for the IC50 (in the data set listed under Mus musculus [5]; in data set [6]; against Cytochrome P450 3A4) were 31.8 nM, 4.2 nM and 1600 nM, respectively.
With `CC(C)S(=O)(=O)n1c(N)nc2ccc(-c3[nH]cnc3-c3ccc(F)cc3)cc21.CS(=O)(=O)O.CS(=O)(=O)O`, the TMED50 in the data set on Mus musculus [1] came to 9.6 mg/kg. Moreover, the AUC 0-inf in data set [4] was 1.4 µM·h. Moreover, the IC50 in the data set filed under Mus musculus [5] turned out to be 65.7 nM; in data set [6], 4.3 nM; on Cytochrome P450 3A4 it was 800 nM.
In turn, `CC(C)S(=O)(=O)n1c(N)nc2ccc(-c3[nH]c(-c4c(Cl)cccc4Cl)nc3-c3ccccc3)cc21.CS(=O)(=O)O` had a TMED50 in the data set with Mus musculus [1] of 2.5 mg/kg. The AUC 0-inf in data set [4] came to 17 µM·h. For the same compound, the IC50 is 3.4 nM in the data set listed under Mus musculus [5] and 15.3 nM in data set [6]. This compound had a bioavailability in [8] of 55%.
Take `CC(C)S(=O)(=O)n1c(N)nc2ccc(-c3[nH]c(C(C)(C)C)nc3-c3ccc(F)cc3)cc21.CS(=O)(=O)O.CS(=O)(=O)O`: the TMED50 in the data set on Mus musculus [1] was 3.9 mg/kg. Moreover, the AUC 0-inf in [4] came out at 13.5 µM·h. For the same compound, the IC50 in the data set listed under Mus musculus [5] stood at 31.1 nM; in [6], 15.9 nM; against Cytochrome P450 3A4, 31800 nM.
In the data set on Mus musculus [1], `CS(=O)(=O)O.CS(=O)(=O)O.Nc1nc2ccc(-c3[nH]c(-c4c(F)cccc4F)nc3-c3ccccc3)cc2n1S(=O)(=O)C1CCCC1` registered a TMED50 of 5.1 mg/kg. The same compound displayed an AUC 0-inf in data set [4] of 0.9 µM·h. For the same compound, the values for the IC50 (in the data set filed under Mus musculus [5]; in data set [6]; against Cytochrome P450 3A4) were 6 nM, 19.9 nM and 13000 nM, respectively.
For `CC(C)S(=O)(=O)n1c(N)nc2ccc(-c3c(-c4ccc(F)cc4)ncn3C)cc21`, the IC50 amounted to 720 nM in the data set filed under Mus musculus [5] and 20.7 nM in data set [6].
As for `CC(C)S(=O)(=O)n1c(N)nc2ccc(-c3[nH]c(C(C)(C)C)nc3-c3ccc(F)cc3F)cc21.CS(=O)(=O)O`, the TMED50 in the data set with Mus musculus [1] amounted to 2.2 mg/kg; in the data set with Rattus norvegicus [2] it was 1.5 mg/kg; in the data set on Rattus norvegicus [3], 8.1 mg/kg. In data set [4], this compound had an AUC 0-inf of 14.6 µM·h. Moreover, the IC50 in the data set listed under Mus musculus [5] came out at 6.2 nM; in data set [6], 4.4 nM. Also, the inhibition in vivo at 3 mg/kg in the data set with Rattus norvegicus [7] was 81%.
Turning to `CN(C)S(=O)(=O)n1c(N)nc2ccc(-c3[nH]c(-c4c(F)cccc4F)nc3-c3ccccc3)cc21.CS(=O)(=O)O.CS(=O)(=O)O`, the TMED50 with Mus musculus [1] was determined as 12.5 mg/kg. In data set [4], this compound had an AUC 0-inf of 9.8 µM·h. Also, the results for the half-inhibitory concentration (IC50) (in the data set listed under Mus musculus [5]; in [6]) were 8.8 nM and 22.8 nM, respectively.
`CC(C)S(=O)(=O)n1c(N)nc2ccc(-c3nc(-c4c(F)cccc4F)[nH]c3-c3ccccc3)cc21` yielded a TMED50 in the data set on Mus musculus [1] of 5.2 mg/kg. The IC50 in the data set filed under Mus musculus [5] worked out at 10.3 nM; in data set [6], 4.9 nM; on Cytochrome P450 3A4 it was 6300 nM. In addition, the AUC 0-inf in [9] amounted to 5.4 µM·h.
In the case of `CC(C)c1nc(-c2ccc(F)cc2)c(-c2ccc3nc(N)n(S(=O)(=O)C(C)C)c3c2)[nH]1.CS(=O)(=O)O`, the TMED50 with Mus musculus [1] was determined as 4.9 mg/kg. The same compound showed an AUC 0-inf in data set [4] of 12.8 µM·h. Besides, the IC50 was determined as 28.6 nM in the data set listed under Mus musculus [5], 4.5 nM in data set [6] and 6100 nM on Cytochrome P450 3A4.
In the data set on Mus musculus [1], `CC(C)CN1CCC(c2nc(-c3ccc4nc(N)n(S(=O)(=O)C(C)C)c4c3)c(-c3ccccc3)[nH]2)CC1` had a TMED50 of 7.3 mg/kg. Also, the figures for the IC50 (in the data set filed under Mus musculus [5]; in [6]; on Cytochrome P450 3A4) were 27.9 nM, 5.5 nM and 5300 nM, respectively.
Consider `CC(C)S(=O)(=O)n1c(N)nc2ccc(-c3c(-c4ccc(F)cc4)ncn3C3CCNCC3)cc21`, for which the IC50 in the data set filed under Mus musculus [5] was 4460 nM; in [6], 125 nM.
For `Cc1ccc(-n2nc(C(C)(C)C)cc2NC(=O)Nc2ccc(OCCN3CCOCC3)c3ccccc23)cc1` [DORAMAPIMOD], the TMED50 turned out to be 15 mg/kg with Rattus norvegicus [2] and 30 mg/kg in the data set on Rattus norvegicus [3]. Also, testing at 3 mg/kg with Rattus norvegicus [7] gave an inhibition in vivo of 55%.
Taken in the same sequence, the figures for `OCCC#Cc1nc(-c2ccc(F)cc2)c(-c2ccncc2)n1CCCc1ccccc1` [RWJ-67657] were greater than 30 mg/kg, greater than 30 mg/kg and less than 50%.
Regarding `COc1nccc(-c2c(-c3ccc(F)cc3)ncn2C2CCNCC2)n1` [SB-242235], the TMED50 with Rattus norvegicus [2] is 5 mg/kg; in the data set with Rattus norvegicus [3] it was 7 mg/kg.

Broadly, the IC50 is the midpoint of a concentration-inhibition curve. One may read the inhibition in vivo as the relative decrease from the control value, in per cent. A low value points to little suppression. What is called bioavailability is dose-corrected exposure relative to a reference, in per cent. Lower therefore signals little systemic uptake.
